Key:
[1] = biological target: Histone-lysine N-methyltransferase 2A/WDR5 (Homo sapiens, UniProt P61964); assay: Inhibition of MLL1-WDR5 (unknown origin) protein-protein interaction using Thr-FAM as probe by fluorescence polarization competition assay
Summary of the method: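 Competitive FP with WDR5 and 10mer-Thr-FAM probe in 100 mM KH2PO4, 25 mM KCl, 0.01% Triton X-100, pH 6.5; read at λex 485 ± 25 nm, λem 535 ± 25 nm. IC50 from three independent replicates ± SD.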

[2] = biological target: Histone-lysine N-methyltransferase 2A/WDR5 (Homo sapiens) (UniProt P61964+Q03164); assay: Inhibition of MLL1-WDR5 (unknown origin) protein-protein interaction at 100 uM by competitive fluorescence polarization assay
HUVEC = assay: Antiproliferative activity against human HUVEC cells assessed as cell viability incubated for 72 hrs by CCK8 assay; assay type: cell-based
Summary of the method: (§1)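 Cells seeded at 3000–6000 per well, exposed to inhibitor at several concentrations for 72 h; viability read with CCK8 kit. MV4-11 and K562 grown in modified IMDM + 10% FBS, pen/strep; MOLM-13 in RPMI-1640 + 10% FBS; HUVEC in modified DMEM + 10% FBS; 37 °C, 5% CO2. IC50 as mean ± SD of three independent experiments.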

[3] = Permeability of compound at pH 7.4 incubated for 4 hrs by PAMPA assay; assay type: ADME; details: read-out: permeability
Summary of the method: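 Double-sink PAMPA: compound diluted in pH 7.4 donor buffer, permeation through artificial membrane to acceptor over 4 h at 25 °C; donor and acceptor read by UV; mean ± SD of three independent experiments.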

K562 = assay: Antiproliferative activity against human K562 cells assessed as cell viability incubated for 72 hrs by CCK8 assay; assay type: functional, cell-based; details: K562, 72 h; summary of the method: as §1
MV4-11 = assay: Antiproliferative activity against human MV4-11 cells assessed as cell viability incubated for 72 hrs by CCK8 assay; assay type: functional, cell-based; details: MV4-11, 72 h; summary of the method: as §1
MOLM-13 = assay: Antiproliferative activity against human MOLM-13 cells assessed as cell viability incubated for 72 hrs by CCK8 assay; assay type: functional, cell-based; details: MOLM-13, 72 h; summary of the method: as §1

| Structure (SMILES) | IC50 [1] | further results |
| --- | --- | --- |
| Nc1c(Cl)ncnc1Nc1cc([N+](=O)[O-])ccc1N1CCN(CCO)CC1 | > 50 µM |  |
| CN1CCN(c2ccc(-c3ccc(C(=O)NC4CCOCC4)cc3)cc2Nc2ncnc(Cl)c2N)CC1 | 0.42 µM |  |
| CCN1CCN(c2ccc([N+](=O)[O-])cc2Nc2ncnc(Cl)c2N)CC1 | 38.1 µM |  |
| CN1CCN(c2ccc([N+](=O)[O-])cc2Nc2cc(N3CCC3)ncn2)CC1 | > 50 µM |  |
| Nc1c(Cl)ncnc1Nc1cc([N+](=O)[O-])ccc1N1CCN(c2ccccc2)CC1 | > 50 µM |  |
| CN1CCN(c2ccc(-c3ccc(C(=O)N(C)C)cc3)c(F)c2Nc2ncnc(Cl)c2N)CC1 | 240 µM |  |
| CN1CCN(c2ccc([N+](=O)[O-])cc2Nc2ncnc3ccccc23)CC1 |  | inhibition [2]: 35.8% |
| CN1CCN(c2ccc([N+](=O)[O-])cc2Nc2ncncc2N)CC1 | > 50 µM |  |
| Cc1c(-c2ccc(C(=O)N(C)C)cc2)ccc(N2CCN(C)CC2)c1Nc1ncnc(Cl)c1N | 0.67 µM |  |
| CN1CCN(c2ccc(-c3ccc(C(=O)N4CCOCC4)cc3)cc2Nc2ncnc(Cl)c2N)CC1 | 0.19 µM |  |
| CN1CCN(c2cc(F)c(-c3ccc(C(=O)N4CCOCC4)cc3)cc2Nc2ncnc(Cl)c2N)CC1 | 36 µM | IC50 (HUVEC): > 100 µM; Papp at 4 h [3]: 13.7 ×10⁻⁶ cm/s; IC50 (K562): 88.7 µM; IC50 (MV4-11): 19.6 µM; IC50 (MOLM-13): 16.5 µM |
| CN1CCN(c2ccc([N+](=O)[O-])cc2Nc2ncnc(Cl)c2[N+](=O)[O-])CC1 | > 50 µM |  |
| CN1CCN(c2ccc(-c3ccc(C(=O)NCCCN4CCOCC4)cc3)cc2Nc2ncnc(Cl)c2N)CC1 | 0.16 µM |  |
| CN1CCN(c2cc(F)c(-c3ccc(C(=O)NCCN4CCOCC4)cc3)cc2Nc2ncnc(Cl)c2N)CC1 | 74 µM | IC50 (HUVEC): > 100 µM; Papp at 4 h [3]: 10.5 ×10⁻⁶ cm/s; IC50 (K562): > 100 µM; IC50 (MV4-11): 27.7 µM; IC50 (MOLM-13): 23.1 µM |
| CN1CCN(c2ccc([N+](=O)[O-])cc2Nc2ncccn2)CC1 | > 50 µM |  |
| CN1CCC(NC(=O)c2ccc(-c3ccc(N4CCN(C)CC4)c(Nc4ncnc(Cl)c4N)c3)cc2)CC1 | 0.23 µM |  |
| Cc1nc(Cl)c(N)c(Nc2cc([N+](=O)[O-])ccc2N2CCN(C)CC2)n1 | 12.1 µM |  |
| CN1CCN(c2ccc([N+](=O)[O-])cc2Nc2cc(N(C)C)ncn2)CC1 | > 50 µM |  |
| CN1CCN(c2cc(F)c(-c3ccc(C(=O)N4CCC(O)CC4)cc3)cc2Nc2ncnc(Cl)c2N)CC1 | 33 µM |  |
| CN1CCN(C(=O)c2ccc(-c3ccc(N4CCN(C)CC4)c(Nc4ncnc(Cl)c4N)c3)cc2)CC1 | 0.22 µM |  |

Now from value to compound, other results behind:

| IC50 [1] | Structure (SMILES) | further results |
| --- | --- | --- |
| 117 µM | CN1CCN(c2ccc(-c3ccc(C(=O)N4CCOCC4)cc3)c(F)c2Nc2ncnc(Cl)c2N)CC1 |  |
| 20.4 µM | CN1CCN(c2ccc([N+](=O)[O-])cc2Nc2cc(Cl)nc(N)n2)CC1 |  |
| > 50 µM | Nc1c(Cl)ncnc1Nc1cc([N+](=O)[O-])ccc1N1CCN(C2CC2)CC1 |  |
| 85 µM | CN1CCN(c2ccc(-c3ccc(NC(=O)CC4CCOCC4)cc3)c(F)c2Nc2ncnc(Cl)c2N)CC1 |  |
| > 50 µM | Cc1c(Cl)ncnc1Nc1cc([N+](=O)[O-])ccc1N1CCN(C)CC1 |  |
| > 50 µM | CN1CCN(c2ccc([N+](=O)[O-])cc2Nc2nccc(N)n2)CC1 |  |
| 36 µM | CN1CCN(c2cc(F)c(-c3ccc(C(=O)NCC4CCOCC4)cc3)cc2Nc2ncnc(Cl)c2N)CC1 | IC50 (HUVEC): > 100 µM; Papp at 4 h [3]: 16.9 ×10⁻⁶ cm/s; IC50 (K562): 81.7 µM; IC50 (MV4-11): 15.7 µM; IC50 (MOLM-13): 12.3 µM |
| > 50 µM | Cc1nc(Cl)cc(Nc2cc([N+](=O)[O-])ccc2N2CCN(C)CC2)n1 |  |
| 0.021 µM | CN1CCN(c2cc(F)c(-c3ccc(C(=O)NCCCN4CCOCC4)cc3)cc2Nc2ncnc(Cl)c2N)CC1 | IC50 (HUVEC): > 100 µM; Papp at 4 h [3]: 9.14 ×10⁻⁶ cm/s; IC50 (K562): 70.1 µM; IC50 (MV4-11): 25.6 µM; IC50 (MOLM-13): 17.3 µM |
| 0.16 µM | CN1CCN(c2ccc(-c3ccc(C(=O)N4CCC(C)(O)CC4)cc3)cc2Nc2ncnc(Cl)c2N)CC1 |  |
| > 50 µM | CN1CCN(c2ccc([N+](=O)[O-])cc2Nc2ncccc2N)CC1 |  |
| 465 µM | Cc1cc(N2CCN(C)CC2)c(Nc2ncnc(Cl)c2N)cc1-c1ccc(C(=O)NCCCN2CCOCC2)cc1 |  |
| 69 µM | CN1CCN(c2ccc(-c3ccc(C(=O)NCCCN4CCOCC4)cc3)c(F)c2Nc2ncnc(Cl)c2N)CC1 |  |
| 176 µM | CN1CCN(c2ccc(-c3ccc(NC(=O)C4CCOCC4)cc3)c(F)c2Nc2ncnc(Cl)c2N)CC1 |  |
| > 50 µM | Nc1c(Cl)ncnc1Nc1cc([N+](=O)[O-])ccc1N1CCOCC1 |  |
| 0.18 µM | CN1CCN(c2ccc(-c3ccc(C(=O)NCCN4CCOCC4)cc3)cc2Nc2ncnc(Cl)c2N)CC1 |  |
| 0.11 µM | CN1CCN(c2ccc(-c3ccc(C(=O)N4CCC(O)CC4)cc3)cc2Nc2ncnc(Cl)c2N)CC1 |  |
| 102 µM | CN1CCN(c2ccc(-c3ccc(C(=O)NCCN4CCOCC4)cc3)c(F)c2Nc2ncnc(Cl)c2N)CC1 |  |
| 105 µM | CN1CCC(C(=O)Nc2ccc(-c3ccc(N4CCN(C)CC4)c(Nc4ncnc(Cl)c4N)c3F)cc2)CC1 |  |
| 45.1 µM | Nc1c(Cl)ncnc1Nc1cc([N+](=O)[O-])ccc1N1CCNCC1 |  |
| > 50 µM | CN1CCN(c2ccc([N+](=O)[O-])cc2Nc2cc(N3CCCC3)ncn2)CC1 |  |
| 112 µM | CCN1CCN(C(=O)c2ccc(-c3ccc(N4CCN(C)CC4)c(Nc4ncnc(Cl)c4N)c3F)cc2)CC1 |  |

From ChEMBL document CHEMBL5033998, “Discovery of DDO-2213 as a Potent and Orally Bioavailable Inhibitor of the WDR5-Mixed Lineage Leukemia 1 Protein-Protein Interaction for the Treatment of MLL Fusion Leukemia” (J Med Chem, 2021)
